A word on the IC50: it is the concentration that gives 50% inhibition. A low value points to greater potency in that assay.

Each structure is given as a SMILES string.

The target of one test is T1, C-X-C chemokine receptor type 4 (Homo sapiens, UniProt P61073). Put plainly: Inhibition of [125I]SDF-1 binding to C-X-C chemokine receptor type 4 (CXCR4) expressed in CHO cells.
T1 sequence (P61073 whole entry): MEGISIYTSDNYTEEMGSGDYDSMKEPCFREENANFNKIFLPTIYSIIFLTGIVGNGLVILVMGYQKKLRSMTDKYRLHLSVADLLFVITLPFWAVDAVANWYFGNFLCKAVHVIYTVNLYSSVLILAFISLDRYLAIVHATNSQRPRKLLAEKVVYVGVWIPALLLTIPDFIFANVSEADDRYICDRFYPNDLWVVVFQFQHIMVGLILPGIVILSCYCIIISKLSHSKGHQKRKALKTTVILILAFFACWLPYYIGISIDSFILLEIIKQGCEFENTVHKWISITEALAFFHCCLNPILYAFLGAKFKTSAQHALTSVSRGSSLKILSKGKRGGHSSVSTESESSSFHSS
Details: not given
It counts as cell-based. The method, boiled down:
(§1)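 Stable CXCR4-expressing CHO transfectants harvested with trypsin-EDTA, recovered 4 to 5 h in complete growth medium, washed in cold binding buffer (PBS with 2 mg/mL BSA). Cells at 1 × 10⁷ cells/mL incubated with 0.1 nM [¹²⁵I]-SDF-1 for 2 h on ice with agitation. Bound and free separated by centrifugation through oil cushion, gamma counting. IC50 from at least three independent experiments, mean with SD.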
For the molecule `N=C(N)NCCC[C@@H]1NC(=O)[C@@H](NC(=O)CCNC(=N)N)CSSC[C@H](C(=O)NCCc2ccc(O)cc2)NC(=O)[C@H](Cc2ccc3ccccc3c2)NC1=O`, the concentration for half-maximal inhibition (IC50) was 530 nM.

The molecule `N=C(N)NCCC[C@@H]1NC(=O)[C@@H]2CCCN2C(=O)[C@@H](Cc2ccc(O)cc2)NC(=O)CNC(=O)[C@H](Cc2ccc3ccccc3c2)NC1=O` gave a half-inhibitory concentration (IC50) of 1600 nM. On the same count and under the same terms, then `CN1C(=O)[C@@H](NC(=O)CCN=C(N)N)CSSC[C@H](C(=O)NCCc2ccc(O)cc2)NC(=O)[C@H](Cc2ccc3ccccc3c2)NC(=O)[C@@H]1CCCN=C(N)N`, with > 10000 nM; and `N=C(N)NCCC[C@@H]1NC(=O)[C@@H](CCC(N)=O)NC(=O)[C@@H](Cc2ccc(O)cc2)NC(=O)CNC(=O)[C@H](Cc2ccc3ccccc3c2)NC1=O`, with 170 nM; and `N=C(N)NCCC[C@@H]1NC(=O)[C@@H](CCC(=O)O)NC(=O)[C@@H](Cc2ccc(O)cc2)NC(=O)CNC(=O)[C@H](Cc2ccc3ccccc3c2)NC1=O`, with 610 nM. Still for that read-out and setting: next, `N=C(N)NCCC[C@@H]1NC(=O)[C@H]2CCCN2C(=O)[C@@H](Cc2ccc(O)cc2)NC(=O)CNC(=O)[C@H](Cc2ccc3ccccc3c2)NC1=O`: 420 nM; `N=C(N)NCCCN[C@H]1CSSC[C@H](C(=O)NCCc2ccc(O)cc2)NC(=O)[C@H](Cc2ccc3ccccc3c2)NC(=O)[C@H](CCCNC(=N)N)NC1=O`: 1000 nM.

Staying with this test, now noted: cho.
On to `N=C(N)NCCC[C@@H]1NC(=O)[C@H](Cc2ccc(O)cc2)NC(=O)/C=C\[C@@H](Cc2ccc3ccccc3c2)NC(=O)[C@@H](CCCNC(=N)N)NC1=O`, for which the IC50 is > 1000 nM.

For `N=C(N)NCCC[C@H]1NC(=O)[C@@H](CCCN=C(N)N)NC(=O)[C@H](Cc2ccc(O)cc2)NC(=O)/C=C\[C@@H](Cc2ccc3ccccc3c2)NC1=O`, the IC50 was > 1000 nM.

The target in another test is T1, C-X-C chemokine receptor type 4. Put plainly: Inhibition of [125I]SDF-1 binding to C-X-C chemokine receptor type 4 (CXCR4) expressed in CHO cells; range = 1-10 uM. Format: cell-based.
Details: not given
Put shortly: as §1
With `N=C(N)NCCC(=O)N[C@H]1C/C=C\C[C@H](C(=O)NCCc2ccc(O)cc2)NC(=O)[C@H](Cc2ccc3ccccc3c2)NC(=O)[C@H](CCCN=C(N)N)NC1=O`, the IC50 is 10000 nM. In other words, the double-digit micromolar range.

The record behind these values is ChEMBL document CHEMBL1144415, “Identification of novel low molecular weight CXCR4 antagonists by structural tuning of cyclic tetrapeptide scaffolds” (J Med Chem, 2005).
